Test results published in ChEMBL document CHEMBL4219071, “New histone demethylase LSD1 inhibitor selectively targets teratocarcinoma and embryonic carcinoma cells” (Bioorg Med Chem, 2018).
The source made the active and inactive calls. The calls are words filed in the database; no cut-off is given here.

What was measured:
[1] = system: PA-1; assay: Cytotoxicity against human PA1 cells assessed as cell growth inhibition at 5 to 20 uM after 12 to 16 hrs by microscopic analysis; format: functional, cell-based
Method in brief: (§1)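 Actively growing HCT116 or PA-1 cells (30–50% confluent), DMSO vehicle control, exposed 16 h over a range of concentrations. Cells imaged by microscope (10×10 lens). Triplicate dishes trypsinized, diluted, spotted blind on a hemacytometer, four corners counted for mean cells per dish. Treated vs control compared by two-tailed t-test. Three independent experiments.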

[2] = system: NIH3T3; assay: Growth inhibition of mouse NIH/3T3 cells at 20 to 40 uM after 30 hrs by microscopic analysis; format: cell-based; settings: nih3t3, 30 h
Method in brief: (§2)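 F9 or NIH3T3 cells in active growth, exposed 30 h to a range of concentrations with DMSO controls, then imaged by microscope. Triplicate dishes trypsinized and counted blind on a hemacytometer (four corners, mean cells per dish). Control vs treated compared by two-tailed equal-variance t-test.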

[3] = biological target: Lysine-specific histone demethylase 1A (Mus musculus) (UniProt Q6ZQ88); assay: Inhibition of LSD1 in mouse F9 cells assessed as downregulation of SOX2 protein at 20 to 40 uM by Western blot analysis; format: cell-based
Method in brief: (§3)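 F9 cells exposed 30 h to a range of concentrations, then lysed directly in 0.5% SDS lysis buffer with protein loads equalized. SOX2 and OCT4 detected by Western blot, actin as loading control, bands quantified.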

[4] = biological target: Lysine-specific histone demethylase 1A (Homo sapiens) (UniProt O60341); assay: Inhibition of LSD1 in human PA1 cells assessed as downregulation of SOX2 protein at 10 to 40 uM after 16 hrs by Western blot analysis
[5] = biological target: Lysine-specific histone demethylase 1A (Homo sapiens) (UniProt O60341); assay: Inhibition of LSD1 in human PA1 cells assessed as increase in H3K4me1 levels at 20 uM after 16 hrs by Western blot analysis; format: cell-based
Method in brief: (§4)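 Actively growing HCT116 or PA-1 cells were treated with CBB3001 or DMSO vehicle for 16 hours. Total histones were extracted, and mono-, di- and trimethylated H3K4 and total histone H3 were probed by Western blot with specific antibodies and quantified. Treatments were run in technical triplicate.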

[6] = biological target: Lysine-specific histone demethylase 1A (Homo sapiens) (UniProt O60341); assay: Inhibition of LSD1 in human PA1 cells assessed as downregulation of OCT4 protein at 10 to 40 uM after 16 hrs by Western blot analysis
[7] = system: F9; assay: Growth inhibition of mouse F9 cells at 20 to 40 uM after 30 hrs by microscopic analysis; format: functional, cell-based; method in brief: as §2
[8] = biological target: Lysine-specific histone demethylase 1A (Mus musculus) (UniProt Q6ZQ88); assay: Inhibition of LSD1 in mouse F9 cells assessed as downregulation of OCT4 protein at 20 to 40 uM by Western blot analysis; format: cell-based; method in brief: as §3
[9] = biological target: Lysine-specific histone demethylase 1A (Homo sapiens) (UniProt O60341); assay: Inhibition of LSD1 in human PA1 cells assessed as downregulation of SOX2 protein expression at 20 to 40 uM after 16 hrs by Western blot analysis; format: cell-based
Method in brief: (§5)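 PA-1 cells in log-phase growth were exposed to CBB3001 for 16 hours and lysed directly in buffer containing 0.5% SDS. Equalized lysates were Western blotted for SOX2, OCT4, LSD1, H3K4me1/2/3 and histone H3 using specific antibodies, with band quantification.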

[10] = biological target: Lysine-specific histone demethylase 1A (Homo sapiens) (UniProt O60341); assay: Inhibition of LSD1 in human PA1 cells assessed as increase in H3K4me2 levels at 20 uM after 16 hrs by Western blot analysis; format: cell-based; method in brief: as §4
[11] = system: HCT-116; assay: Effect on H3K4me3 levels in human HCT116 cells at 20 uM after 16 hrs by Western blot analysis; format: functional, cell-based
Method in brief: (§6)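 HCT116 or PA-1 cells exposed 16 h to a range of concentrations. Total histones extracted. Mono-, di- and trimethylated H3K4 and total histone H3 detected by Western blot with specific antibodies and quantified.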

[12] = biological target: Lysine-specific histone demethylase 1A (Homo sapiens) (UniProt O60341); assay: Inhibition of LSD1 in human HCT116 cells assessed as increase in H3K4me2 levels at 20 uM after 16 hrs by Western blot analysis; format: cell-based; method in brief: as §4
[13] = system: PA-1; assay: Effect on H3K4me3 levels in human PA1 cells at 20 uM after 16 hrs by Western blot analysis; format: functional, cell-based; method in brief: as §6
[14] = biological target: Lysine-specific histone demethylase 1A (Homo sapiens) (UniProt O60341); assay: Inhibition of LSD1 in human PA1 cells assessed as downregulation of OCT4 protein expression at 20 uM after 16 hrs by Western blot analysis; format: cell-based; method in brief: as §5
[15] = biological target: Lysine-specific histone demethylase 1A (Homo sapiens) (UniProt O60341); assay: Inhibition of LSD1 in human HCT116 cells assessed as increase in H3K4me1 levels at 20 uM after 16 hrs by Western blot analysis; format: cell-based; method in brief: as §4
[16] = system: PA-1; assay: Reversible growth inhibitory activity of human PA1 cells at 20 to 40 uM preincubated for 24 hrs followed by 24 hrs recovery by microscopic analysis; format: functional, cell-based
Method in brief: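 PA-1 cells in active growth, exposed 24 h to a range of concentrations. Compound removed, cells washed extensively and regrown 24 h in fresh medium without compound. Cells imaged, then triplicate dishes trypsinized and counted blind on a hemacytometer (four corners). Three independent experiments.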

[17] = system: HCT-116; assay: Cytotoxicity against human HCT116 cells assessed as cell growth inhibition at >40 uM after 16 hrs by microscopic analysis; format: functional, cell-based; method in brief: as §1
[18] = system: HCT-116; assay: Cytotoxicity against human HCT116 cells at 2 uM after 16 to 30 hrs hrs by microscopic analysis; format: functional, cell-based
Method in brief: (§7)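 Actively growing (30–50% confluent) cells were given a single 2 μM dose, with DMSO as the vehicle control, for 16 h. They were imaged by microscopy with a 10×10 lens. Triplicate dishes (technical repeats) were trypsinised, diluted and blindly counted on a hemacytometer, averaging the four corner squares to give cells per dish. Treated and control means were compared by two-tailed t-test.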

[19] = system: PA-1; assay: Cytotoxicity against human PA1 cells at 2 uM after 16 to 30 hrs hrs by microscopic analysis; format: functional, cell-based; method in brief: as §7
[20] = system: F9; assay: Cytotoxicity against mouse F9 cells at 2 uM after 16 to 30 hrs hrs by microscopic analysis; format: functional, cell-based; method in brief: as §7

Row | Compound | growth inhibition (GI) [1] | growth inhibition (GI) [2] | inhibition [3] | inhibition [4] | inhibition [5] | inhibition [6] | growth inhibition (GI) [7] | inhibition [8] | inhibition [9] | inhibition [10] | Activity [11] | inhibition [12] | Activity [13] | inhibition [14] | inhibition [15] | growth inhibition (GI) [16] | growth inhibition (GI) [17] | Activity [18] | Activity [19] | Activity [20]
1 | CC(C)(C)OC(=O)N[C@@H]1C[C@H]1c1ccc(OC(=O)OC(C)(C)C)cc1 | Active | Non-Toxic | Active | Active | Active | Active | Active | Active | Active | Active | inactive | Active | inactive | Active | Active | inactive | inactive |  |  | 
2 | N[C@H]1CC[C@H](N[C@@H]2C[C@H]2c2ccccc2)CC1 |  |  |  |  |  |  |  |  |  |  |  |  |  |  |  |  |  | Active | Active | Active
